{
  "source": "ChEMBL document CHEMBL4765243",
  "about": "“Discovery of Novel Bromophenol-Thiosemicarbazone Hybrids as Potent Selective Inhibitors of Poly(ADP-ribose) Polymerase-1 (PARP-1) for Use in Cancer” (J Med Chem, 2019)",
  "key": {"[1]": {"tested_on": "SK-OV-3", "experiment": "Induction of autophagy in human SKOV3 cells assessed as increase in Atg-14 protein level at 10 uM incubated for 48 hrs by western blot analysis", "format": "functional, cell-based", "procedure,_shortened": "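SK-OV-3 cells seeded in 6-well plates, treated 48 h. Protein lysates separated on 8-15 % SDS-PAGE and transferred to PVDF. Membranes blocked in 5 % nonfat milk, probed with primary antibody overnight at 4 °C, then secondary antibody 1 h at room temperature. Bands detected by enhanced chemiluminescence.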"}, "[2]": {"tested_on": "SK-OV-3", "experiment": "Induction of autophagy in human SKOV3 cells assessed as increase in fluorescence intensity t 10 uM incubated for 48 hrs by immunofluorescence analysis", "format": "functional, cell-based", "procedure,_shortened": "(§1)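 SK-OV-3 cells on glass coverslips infected with Ad-mCherry-GFP-LC3B for 24 h. Cells then treated at 10 µM for 48 h, fixed in 4% paraformaldehyde and examined by fluorescence microscopy.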"}, "[3]": {"experiment": "Subacute toxicity in SPF Kunming mouse assessed as change in kidney at 1000 mg/kg, po administered for 14 days by H and E staining based microscopic analysis", "format": "organism-based", "details": "in vivo, 336 h, time 14 day", "procedure,_shortened": "(§2)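 Twenty SPF Kunming mice (18 - 22 g), half male and half female, randomised into 2 groups of 5 males + 5 females. Treated group dosed orally at 1000 mg/kg once daily for 14 days. Death, clinical signs and body weight monitored. After 14 days: isoflurane anaesthesia, decapitation, tissues collected for H&E histology.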"}, "[4]": {"tested_on": "SK-OV-3", "experiment": "Induction of autophagy in human SKOV3 cells transfected with GFP-LC3 assessed as increase in LC3 dot accumulation at 10 uM incubated for 48 hrs by TEM analysis", "format": "functional, cell-based", "details": "in the assay text read “fluorescence microscopy” for “TEM analysis”", "procedure,_shortened": "as §1"}, "[5]": {"tested_on": "SK-OV-3", "experiment": "Induction of ROS generation in human SKOV3 cells assessed as fold increase in ROS level at 10 uM incubated for 48 hrs by DCFH-DA staining based flow cytometry relative to control", "format": "functional"}, "[6]": {"experiment": "Half-life in Sprague-Dawley rat at 2 mg/kg, iv by LC/MS/MS analysis", "format": "ADME, organism-based", "details": "in vivo", "procedure,_shortened": "(§3)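 Male Sprague-Dawley rats, 4 per group, dosed once orally at 10 mg/kg or intravenously at 2 mg/kg. Blood taken from the saphenous vein for plasma. Drug levels measured by LC-MS-MS, with parameters derived by noncompartmental analysis.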"}, "[7]": {"tested_on": "SK-OV-3", "experiment": "Antiproliferative activity against human SK-OV-3 cells assessed as cell growth inhibition at 20 uM incubated for 48 hrs by MTT assay relative to control", "format": "functional"}, "[8]": {"experiment": "MRT in Sprague-Dawley rat at 10 mg/kg, po by LC/MS/MS analysis", "format": "ADME, organism-based", "details": "in vivo", "procedure,_shortened": "as §3"}, "[9]": {"experiment": "Subacute toxicity in SPF Kunming mouse assessed as change in liver at 1000 mg/kg, po administered for 14 days by H and E staining based microscopic analysis", "format": "organism-based", "details": "in vivo, 336 h, time 14 day", "procedure,_shortened": "as §2"}, "[10]": {"tested_on": "SK-OV-3", "experiment": "Induction of apoptosis in human SKOV3 cells assessed as increase in Bax expression at 2.5 to 10 uM incubated for 48 hrs by western blot analysis", "format": "functional, cell-based", "details": "dose 2.5-10 µM"}, "[11]": {"tested_on": "Caco-2", "experiment": "Antiproliferative activity against human Caco-2 cells assessed as cell growth inhibition incubated for 48 hrs by MTT assay", "format": "functional, cell-based", "details": "Caco-2, 48 h", "procedure,_shortened": "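Cells seeded in 96-well plates and exposed to compounds for 48 h; viability read by MTT. Each experiment repeated three times. SK-OV-3 grown in McCOY's 5A, Bel-7402 and HL-7702 in RPMI-1640, HepG2 in DMEM, Caco-2 in MEM.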"}, "[12]": {"experiment": "AUC (0 to infinity) in Sprague-Dawley rat at 10 mg/kg, po by LC/MS/MS analysis", "format": "ADME, organism-based", "design": "time infinity, route oral, dose 10 mg/kg", "details": "in vivo"}, "[13]": {"experiment": "Acute toxicity in SPF Kunming mouse assessed as abnormality at 100 to 1000 mg/kg, po administered as single dose and measured upto 14 days post drug administration", "format": "organism-based", "details": "in vivo, 336 h, dose 100-1000 mg/kg, time <=14 day", "procedure,_shortened": "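Single oral dose groups at 0 (physiological saline blank, equal volume), 100, 500 and 1000 mg/kg. Mice housed with free access to water and food in stainless cages, 25 ± 1 °C, 12-h light/dark cycle. Survival, body weight and abnormalities recorded up to 14 days post-treatment.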"}, "[14]": {"target": "Poly [ADP-ribose] polymerase 1 (Homo sapiens, UniProt P09874)", "sequence (P09874 whole entry)": "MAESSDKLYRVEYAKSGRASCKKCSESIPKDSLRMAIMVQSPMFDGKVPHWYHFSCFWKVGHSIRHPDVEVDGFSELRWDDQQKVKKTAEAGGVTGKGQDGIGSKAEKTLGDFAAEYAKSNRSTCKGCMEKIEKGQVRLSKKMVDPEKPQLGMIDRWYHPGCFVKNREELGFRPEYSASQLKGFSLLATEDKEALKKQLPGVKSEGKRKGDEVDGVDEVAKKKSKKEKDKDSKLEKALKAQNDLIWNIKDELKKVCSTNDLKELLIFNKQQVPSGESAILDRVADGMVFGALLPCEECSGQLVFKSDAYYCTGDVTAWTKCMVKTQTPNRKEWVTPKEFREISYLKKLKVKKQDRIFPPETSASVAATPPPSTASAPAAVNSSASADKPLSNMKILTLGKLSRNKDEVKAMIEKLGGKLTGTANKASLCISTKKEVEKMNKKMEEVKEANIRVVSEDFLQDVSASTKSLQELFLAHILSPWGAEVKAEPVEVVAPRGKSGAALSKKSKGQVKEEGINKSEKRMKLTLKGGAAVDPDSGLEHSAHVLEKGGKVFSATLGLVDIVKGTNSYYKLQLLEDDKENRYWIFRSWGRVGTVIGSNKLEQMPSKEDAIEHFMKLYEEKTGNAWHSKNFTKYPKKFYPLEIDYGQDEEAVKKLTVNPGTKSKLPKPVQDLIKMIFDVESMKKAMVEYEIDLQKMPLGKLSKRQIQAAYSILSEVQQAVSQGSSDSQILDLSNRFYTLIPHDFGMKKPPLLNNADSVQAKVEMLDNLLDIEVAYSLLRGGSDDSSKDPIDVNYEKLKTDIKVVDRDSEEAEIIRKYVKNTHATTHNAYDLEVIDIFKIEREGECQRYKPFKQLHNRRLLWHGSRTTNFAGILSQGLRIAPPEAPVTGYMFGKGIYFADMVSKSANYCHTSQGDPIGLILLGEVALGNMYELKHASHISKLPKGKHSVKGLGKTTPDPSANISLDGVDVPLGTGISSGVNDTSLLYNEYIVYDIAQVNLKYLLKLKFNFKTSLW", "experiment": "Inhibition of PARP-1 in human SKOV3 cells assessed as inhibition of H2O2-induced poly-ADP ribose formation preincubated for 4 hrs followed by H2O2 addition and incubated overnight by Alexa Fluor 488 staining based confocal microscopic analysis", "format": "cell-based", "details": "SK-OV-3, in the assay text read “incubated for 5 mins” for “incubated overnight”", "procedure,_shortened": "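SK-OV-3 cells were seeded in 96-well plates and grown for 24 h, exposed to compound for 4 h, then to 10 mM H2O2 for 5 min. Cells were fixed and incubated with anti-PAR primary antibody overnight at 4 °C, then with Alexa Fluor 488 secondary antibody. Nuclei were stained with 1 % DAPI and imaged by confocal microscopy.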"}, "[15]": {"target": "Poly [ADP-ribose] polymerase 2 (Homo sapiens, UniProt Q9UGN5)", "sequence (Q9UGN5 whole entry)": "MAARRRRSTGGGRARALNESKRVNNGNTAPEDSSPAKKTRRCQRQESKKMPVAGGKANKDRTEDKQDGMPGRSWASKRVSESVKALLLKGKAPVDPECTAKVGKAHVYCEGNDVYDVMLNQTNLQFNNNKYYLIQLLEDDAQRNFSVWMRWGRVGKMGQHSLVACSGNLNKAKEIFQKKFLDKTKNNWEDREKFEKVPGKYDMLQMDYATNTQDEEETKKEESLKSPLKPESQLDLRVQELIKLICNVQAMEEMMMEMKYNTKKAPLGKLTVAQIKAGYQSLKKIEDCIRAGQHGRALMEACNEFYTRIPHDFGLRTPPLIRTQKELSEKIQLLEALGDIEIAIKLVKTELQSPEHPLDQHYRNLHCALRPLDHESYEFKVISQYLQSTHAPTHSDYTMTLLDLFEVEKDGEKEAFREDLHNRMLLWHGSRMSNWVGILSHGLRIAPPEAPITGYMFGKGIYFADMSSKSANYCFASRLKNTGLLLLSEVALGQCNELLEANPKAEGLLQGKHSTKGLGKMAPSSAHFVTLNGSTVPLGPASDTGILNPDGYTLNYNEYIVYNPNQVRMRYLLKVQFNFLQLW", "experiment": "Inhibition of human recombinant N-terminal GST-tagged PARP-2 expressed in Baculovirus infected Sf9 cells assessed as reduction in NAD+-dependent ADP ribosylation using histone mixture (H2A and H2B) as substrate in presence of activated DNA incubated for 30 mins by chemiluminescence assay"}, "[16]": {"experiment": "Subacute toxicity in SPF Kunming mouse assessed as clinical changes at 1000 mg/kg, po administered for 14 days and measured on day 14", "format": "organism-based", "details": "in vivo, 336 h, time 14 day", "procedure,_shortened": "as §2"}, "[17]": {"experiment": "Subacute toxicity in SPF Kunming mouse assessed as change in body weight at 1000 mg/kg, po administered for 14 days and measured on day 14", "format": "organism-based", "details": "in vivo, 336 h, time 14 day", "procedure,_shortened": "as §2"}, "[18]": {"experiment": "Half-life in Sprague-Dawley rat at 10 mg/kg, po by LC/MS/MS analysis", "format": "ADME, organism-based", "details": "in vivo", "procedure,_shortened": "as §3"}, "[19]": {"tested_on": "SK-OV-3", "experiment": "animal or person", "details": "Mus musculus, SK-OV-3, po, 504 h, read-out: INH"}, "[20]": {"experiment": "Toxicity in Balb/c nude mouse xenografted with human SKOV3 cells assessed as histological changes in liver at 25 to 50 mg/kg, po for 21 days by H and E staining based microscopic analysis", "format": "organism-based", "details": "in vivo, 504 h, dose 25-50 mg/kg, time 21 day", "procedure,_shortened": "(§4)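 SK-OV-3 xenografts in female BALB/c nude mice were dosed orally at 25 or 50 mg/kg in 0.5% CMC-Na for 21 days. Tumours were then snap-frozen in liquid nitrogen or fixed in 10% neutral-buffered formalin. Analysis used western blotting, H&E and immunohistochemistry on paraffin sections (Ki67, γ-H2AX).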"}, "[21]": {"tested_on": "Bel-7402", "experiment": "Antiproliferative activity against human Bel-7402 cells assessed as cell growth inhibition at 20 uM incubated for 48 hrs by MTT assay relative to control", "format": "functional"}, "[22]": {"tested_on": "HepG2", "experiment": "Antiproliferative activity against human HepG2 cells assessed as cell growth inhibition at 20 uM incubated for 48 hrs by MTT assay relative to control", "format": "functional"}, "[23]": {"tested_on": "SK-OV-3", "experiment": "Antitumor activity against human SKOV3 cells xenografted in Balb/c nude mouse assessed as increase in gamma-H2AX protein expression in tumor at 25 to 50 mg/kg, po for 21 days by western blot analysis", "format": "functional, organism-based", "details": "dose 25-50 mg/kg, time 21.0 day", "procedure,_shortened": "as §4"}, "[24]": {"tested_on": "SK-OV-3", "experiment": "Induction of cell cycle arrest in human SKOV3 cells assessed as reduction in CDK1 expression at 2.5 to 10 uM incubated for 48 hrs by western blot analysis", "format": "functional, cell-based", "details": "dose 2.5-10 µM"}},
  "note": "Activity calls are given as the source filed them. The rule behind the calls is not given here.",
  "data": [
    {"smiles": "COc1cc(/C=N/NC(N)=S)c(Br)c(Br)c1OC", "values": [
      {"measurement": "Activity", "setting": "[1]", "result": "Active"},
      {"measurement": "Activity", "setting": "[2]", "result": "Active"},
      {"measurement": "Activity", "setting": "[3]", "result": "Non-Toxic"},
      {"measurement": "Activity", "setting": "[4]", "result": "Active"},
      {"measurement": "fold change (FC)", "setting": "[5]", "result": 3.04},
      {"measurement": "half-life", "setting": "[6]", "result": 0.79, "unit": "h"},
      {"measurement": "inhibition at 20 µM", "setting": "[7]", "result": 100, "unit": "%"},
      {"measurement": "MRT", "setting": "[8]", "result": 3.76, "unit": "h"},
      {"measurement": "Activity", "setting": "[9]", "result": "Non-Toxic"},
      {"measurement": "Activity", "setting": "[10]", "result": "Active"},
      {"measurement": "IC50", "setting": "[11]", "result": 20.5, "unit": "µM"},
      {"measurement": "AUC", "setting": "[12]", "result": 0.0839, "unit": "µM·h"},
      {"measurement": "Activity", "setting": "[13]", "result": "Non-Toxic"},
      {"measurement": "inhibition", "setting": "[14]", "result": "Active"},
      {"measurement": "IC50", "setting": "[15]", "result": "> 1", "unit": "µM"},
      {"measurement": "Activity", "setting": "[16]", "result": "Non-Toxic"},
      {"measurement": "Activity", "setting": "[17]", "result": "Non-Toxic"},
      {"measurement": "half-life", "setting": "[18]", "result": 2.6, "unit": "h"},
      {"measurement": "inhibition in vivo at 25 mg/kg", "setting": "[19]", "result": 70, "unit": "%"},
      {"measurement": "Activity", "setting": "[20]", "result": "Non-Toxic"},
      {"measurement": "inhibition at 20 µM", "setting": "[21]", "result": 63.5, "unit": "%"},
      {"measurement": "inhibition at 20 µM", "setting": "[22]", "result": 71.6, "unit": "%"},
      {"measurement": "Activity", "setting": "[23]", "result": "Active"},
      {"measurement": "Activity", "setting": "[24]", "result": "Active"}
    ]}
  ]
}
